According to PMC12780499 (Zoological Research, 2025):
Counter-ions that a name gives are not always drawn.

Key:
[1] = test system: MRSA-infected RAW264.7 macrophages; assay: Intracellular antibacterial activity; assay type: cell-based; conditions: vancomycin 20 μmol/L, 2 h; MOI 10:1
[2] = test system: K. pneumoniae (strain 9409); assay: Membrane depolarization, DiSC3; assay type: cell-based, Klebsiella pneumoniae; conditions: 30 min observation
Summary of the method: (§1)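 Cells grown in Mueller-Hinton broth to OD600 0.5, pelleted (3500 r/min, 5 min, 4°C), washed twice in 5 mM HEPES pH 7.4 with 20 mM glucose. Adjusted to OD600 0.05 and loaded 30 min at room temperature with DiSC₃(5) (2 µmol/L final). KCl added (100 mmol/L final). After baseline reading (ex 622/em 670 nm), test compound added at 1, 2, 4 or 8 µmol/L; read continuously for 30 min.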

MRSA (strain 33564) [3] = assay: Time-kill kinetics; assay type: cell-based, methicillin-resistant Staphylococcus aureus; conditions: gentamicin 20 μmol/L; 1×10^7 CFU/mL, RPMI 1640 + 10% FBS, 37°C
Summary of the method: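 Bacteria adjusted to 1×10^7 CFU/mL in RPMI 1640 with 10% FBS. Incubated at 37°C, 200 rpm. Sampled every 30 min from 0 to 360 min, serially diluted in saline, plated on Mueller-Hinton agar, counted after 24 h at 37°C. Plotted as log₁₀ CFU/mL versus time.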

MRSA (strain 33564) [4] = assay: Membrane depolarization, DiSC3; assay type: cell-based, methicillin-resistant Staphylococcus aureus; conditions: 30 min observation
Summary of the method: as §1

Question: For CN[C@H](CC(C)C)C(=O)N[C@H]1C(=O)N[C@@H](CC(N)=O)C(=O)N[C@H]2C(=O)N[C@H]3C(=O)N[C@H](C(=O)N[C@H](C(=O)O)c4cc(O)cc(O)c4-c4cc3ccc4O)[C@H](O)c3ccc(c(Cl)c3)Oc3cc2cc(c3O[C@@H]2O[C@H](CO)[C@@H](O)[C@H](O)[C@H]2O[C@H]2C[C@](C)(N)[C@H](O)[C@H](C)O2)Oc2ccc(cc2Cl)[C@H]1O [Vancomycin, vancomycin sulfate], which intracellular bacterial burden [1] is on record?
Answer: The intracellular bacterial burden was “approximately 1.5×10^5 CFU/mL”.

Question: With CNC(C)C1CCC(N)C(OC2C(N)CC(N)C(OC3OCC(C)(O)C(NC)C3O)C2O)O1 (stereo not shown) [Gentamicin, gentamicin sulfate] as the molecule, how does the “DiSC3(5) fluorescence (membrane potential)” value [2] read?
Answer: Its value is “maintained baseline fluorescence”.

Question: What about the “time to eradicate all viable cells” value (MRSA (strain 33564) [3]) of the same molecule?
Answer: The value was “over 360 min”.

Question: And the “DiSC3(5) fluorescence (membrane potential)” value (MRSA (strain 33564) [4])?
Answer: Its value is “maintained baseline fluorescence”.
